Assay [1] addresses GABA-A receptor; anion channel (Rattus norvegicus) (UniProt O09028+P15431+P18506+P18508+P19969+P20236+P23574+P23576+P28471+P28473+P30191+P62813+P63079+P63138+Q91ZM7+Q9ES14). As to the kind of experiment: Ability to inhibit [35S]t-butyl-bicyclophosphorothionate binding by 50% to rat whole brain membrane. The assay is classed as tissue-based. In outline: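 Male Wistar rat whole-brain membranes, washed with four freeze–thaw cycles. 100 ug membrane protein incubated with [35S]TBPS (2 nM final) in 20 mM KH2PO4/200 mM KCl, pH 7.4, containing GABA 600 nM final. Incubated 150 min at about 22 °C on shaker; vacuum filtration through GF/B filters; scintillation counting. Nonspecific binding with 200 uM picrotoxin. Reported as IC50, mean ± SEM.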

The test system of a further assay is Mus musculus. As to the kind of experiment: Loss of righting reflex following i.v. administration in mice. The assay is classed as functional. The essentials:
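Male MF-1 mice in groups of eight given compound in saline iv via lateral tail vein over 10 s (10 mL/kg). Doses on a umol/kg scale, extra doses added to narrow range. Animals boxed separately; loss of righting reflex lasting ≥30 s scored. HD50 with 95% confidence limits by probit analysis.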

For assay [2], the target named is T1, GABA-A receptor; alpha-1/beta-3/gamma-2 (Homo sapiens, UniProt P14867+P18507+P28472).
T1 sequence (P14867 whole entry): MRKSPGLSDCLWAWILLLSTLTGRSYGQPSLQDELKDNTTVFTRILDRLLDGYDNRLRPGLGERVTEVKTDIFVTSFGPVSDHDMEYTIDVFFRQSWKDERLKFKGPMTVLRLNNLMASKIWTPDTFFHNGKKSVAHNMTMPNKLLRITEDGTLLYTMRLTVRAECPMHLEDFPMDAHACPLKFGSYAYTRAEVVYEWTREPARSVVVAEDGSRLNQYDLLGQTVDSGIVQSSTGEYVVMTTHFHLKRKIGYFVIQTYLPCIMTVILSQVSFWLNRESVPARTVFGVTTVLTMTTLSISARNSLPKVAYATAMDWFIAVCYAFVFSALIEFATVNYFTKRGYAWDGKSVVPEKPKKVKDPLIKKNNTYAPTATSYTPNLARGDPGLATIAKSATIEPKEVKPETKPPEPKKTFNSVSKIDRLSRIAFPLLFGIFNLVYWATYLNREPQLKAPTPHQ
T1 sequence (P18507 whole entry): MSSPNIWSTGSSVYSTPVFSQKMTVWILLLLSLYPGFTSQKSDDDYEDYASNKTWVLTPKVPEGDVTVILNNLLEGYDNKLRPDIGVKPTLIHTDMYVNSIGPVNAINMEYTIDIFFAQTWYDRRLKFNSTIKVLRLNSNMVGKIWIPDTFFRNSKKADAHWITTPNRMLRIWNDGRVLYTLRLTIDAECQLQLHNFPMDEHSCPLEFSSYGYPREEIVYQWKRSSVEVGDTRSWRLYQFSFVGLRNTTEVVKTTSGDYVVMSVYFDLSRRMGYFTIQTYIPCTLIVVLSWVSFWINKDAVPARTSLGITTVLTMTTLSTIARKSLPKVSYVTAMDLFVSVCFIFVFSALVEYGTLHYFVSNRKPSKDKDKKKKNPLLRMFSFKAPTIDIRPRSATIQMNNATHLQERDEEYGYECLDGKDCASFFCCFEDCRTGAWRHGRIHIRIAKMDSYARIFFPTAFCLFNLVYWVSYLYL
T1 sequence (P28472 whole entry): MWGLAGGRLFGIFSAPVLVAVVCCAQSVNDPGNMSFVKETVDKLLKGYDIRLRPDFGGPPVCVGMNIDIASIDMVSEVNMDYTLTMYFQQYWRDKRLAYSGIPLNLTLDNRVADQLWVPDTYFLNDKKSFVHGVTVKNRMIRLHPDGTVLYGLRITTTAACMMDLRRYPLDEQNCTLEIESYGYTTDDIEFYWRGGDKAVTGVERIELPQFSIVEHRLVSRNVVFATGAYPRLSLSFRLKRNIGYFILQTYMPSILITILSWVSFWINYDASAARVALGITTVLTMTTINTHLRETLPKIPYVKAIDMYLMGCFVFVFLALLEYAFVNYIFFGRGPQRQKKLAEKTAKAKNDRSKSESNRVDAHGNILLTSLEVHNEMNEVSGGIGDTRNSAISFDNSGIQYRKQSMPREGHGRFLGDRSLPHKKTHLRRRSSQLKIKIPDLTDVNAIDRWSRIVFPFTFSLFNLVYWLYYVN
As to the kind of experiment: GABA-modulatory action compound was evaluated on Oocytes expressing recombinant human alpha-1-beta-3-gamma-2L GABA A receptor at concentrations of >=100 micro<M. It counts as protein-complex assay. In outline: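 Oocytes expressing human α1β3γ2L receptors, used 2–12 days after cRNA injection, were recorded with two electrodes at 18–22 °C. […] Compound was preapplied 30–60 s, then co-applied with EC10 GABA. Peak current was read manually; EC50 came from the fitted curve; mean ± s.e.mean.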

Assay [3] addresses T1, GABA-A receptor; alpha-1/beta-3/gamma-2. As to the kind of experiment: GABA-mimetic action on Oocytes expressing human alpha-1-beta-3-gamma-2L GABA-A receptor subunits at >=100 uM.

The text below walks through data of ChEMBL document CHEMBL1134654, “Alpha-amino acid phenolic ester derivatives: novel water-soluble general anesthetic agents which allosterically modulate GABA(A) receptors” (J Med Chem, 2001).

The structures appear in SMILES notation. Bounds are passed on as bounds.

For the compound `CC[C@H](C(=O)Oc1c(OC)cccc1OC)N(CCOC)CCOC`, in assay [1], the TBPS IC50 was found to be 7.4 µM.
In assay [1], `CCCC(C(=O)Oc1c(OC)cccc1OC)N(CCOC)CCOC` (stereo not drawn) returned a TBPS IC50 of 7.7 µM. The same compound gave an HD50 in the assay with Mus musculus of 12.4 µmol/kg.
The compound `COc1cc(C)cc(OC)c1OC(=O)C(C)(C)N1CCOCC1` yielded a TBPS IC50 in assay [1] greater than 10 µM. For the same compound, the HD50 in the assay with Mus musculus was 53.8 µmol/kg.
In assay [1], `CCC[C@H](C(=O)Oc1c(OC)cccc1OC)N(CCOC)CCOC` showed a TBPS IC50 of 3.2 µM. This compound also yielded an HD50 in the assay with Mus musculus of 7.3 µmol/kg.
By EC50 is commonly meant the concentration that produces a half-maximal response. Turning to `COc1cccc(OC)c1OC(=O)[C@H](C)N1CCc2ccccc2C1`, the EC50 in assay [2] is greater than 100 µM. For the same compound, in assay [1], the TBPS IC50 is 23.8 µM. The HD50 in the assay on Mus musculus worked out at 82.6 µmol/kg.
For the compound `CCC(C(=O)Oc1c(OC)cccc1OC)N1CCOCC1` (stereo not drawn), the TBPS IC50 in assay [1] is greater than 10 µM. Further, the HD50 with Mus musculus stood at 38 µmol/kg.
In the same order, the values of `COc1cccc(OC)c1C(=O)NCCN1CCc2ccccc2C1` are greater than 100 µM and 45.7 µmol/kg.
Regarding `COc1cccc(OC)c1OC(=O)[C@@H](C)N1CCOCC1.Cl`, the EC50 in assay [2] came out at 198 µM. The compound further showed a TBPS IC50 in assay [1] greater than 100 µM. In addition, in the assay with Mus musculus, the HD50 amounted to 85.9 µmol/kg.
In the same order, the values of `COc1cccc(OC)c1OC(=O)[C@@H](C)N1CCc2ccccc2C1` are 4.1 µM, 3.3 µM and 20.7 µmol/kg.
With `CCC(C(=O)Oc1c(OC)cc(C)cc1OC)N1CCOCC1` (stereo not drawn), in the assay with Mus musculus, the HD50 was found to be 68.1 µmol/kg.
`CC[C@H](C(=O)Oc1c(OC)cc(C)cc1OC)N(CCOC)CCOC` [ORG-24447]: in assay [2], the EC50 was 10 µM. The compound further had a TBPS IC50 in assay [1] of 16 µM. The same compound displayed an HD50 in the assay on Mus musculus of 18 µmol/kg.
With `CCCCC(C(=O)Oc1c(OC)cccc1OC)N(CCOC)CCOC` (stereo not drawn), the TBPS IC50 in assay [1] turned out to be 1.6 µM. For the same compound, the HD50 with Mus musculus stood at 11 µmol/kg.
In the case of `COc1cccc(OC)c1OC(=O)C(C)N1CCc2ccccc2C1` (stereo not drawn), in assay [2], the EC50 came out at 5.5 µM. The compound further had a TBPS IC50 in assay [1] of 4.8 µM. In the assay with Mus musculus, this compound had an HD50 of 33.2 µmol/kg.
Turning to `CCC(C(=O)Oc1c(OC)cccc1OC)N(CCOC)CCOC` (stereo not drawn), in assay [1], the TBPS IC50 was 24.3 µM.
Compound `COCCN(CCOC)C(C(=O)Oc1c(OC)cccc1OC)C(C)C` (stereo not drawn) gave a TBPS IC50 in assay [1] greater than 10 µM. For the same compound, the HD50 with Mus musculus was found to be 26.9 µmol/kg.
For the compound `CC(C)c1cccc(C(C)C)c1O` [PROPOFOL], the EC50 in assay [3] was 50 µM; in assay [2], 4.1 µM.
In turn, `COc1cccc(OC)c1C(=O)OCCN1CCc2ccccc2C1` came in with a TBPS IC50 in assay [1] greater than 30 µM. Also, in the assay with Mus musculus, the HD50 came to 19 µmol/kg.
The corresponding values for `COc1cccc(OC)c1NC(=O)[C@@H](C)N1CCc2ccccc2C1` are greater than 10 µM and 44.1 µmol/kg.
In the same order, the values of `CCC(C(=O)Oc1c(OC)cc(C)cc1OC)N(CCOC)CCOC` (stereo not drawn) are 29.3 µM and 21.7 µmol/kg.
`CC(C)c1cccc(C(C)C)c1OC(=O)CN1CCOCC1` showed an HD50 in the assay on Mus musculus of 98.1 µmol/kg.
Compound `COc1cccc(OC)c1OC(=O)C(c1ccccc1)N1CCOCC1` (stereo not drawn) displayed a TBPS IC50 in assay [1] of 66 µM. In the assay with Mus musculus, this compound yielded an HD50 of 39.6 µmol/kg.
